Columns and labels:
HL-60 = test: In vitro induction of HL-60 cell differentiation.; assay type: functional, Homo sapiens; set-up: reference not given here
Method in brief: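 HL-60 differentiation was scored by the NBT reduction method.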

[1] = biological target: T1, Vitamin D3 receptor (Bos taurus) (UniProt Q28037); test: Binding affinity at bovine thymus Vitamin D3 receptor relative to 1-alpha,25-Dihydroxyvitamin D3.
T1 sequence (whole entry): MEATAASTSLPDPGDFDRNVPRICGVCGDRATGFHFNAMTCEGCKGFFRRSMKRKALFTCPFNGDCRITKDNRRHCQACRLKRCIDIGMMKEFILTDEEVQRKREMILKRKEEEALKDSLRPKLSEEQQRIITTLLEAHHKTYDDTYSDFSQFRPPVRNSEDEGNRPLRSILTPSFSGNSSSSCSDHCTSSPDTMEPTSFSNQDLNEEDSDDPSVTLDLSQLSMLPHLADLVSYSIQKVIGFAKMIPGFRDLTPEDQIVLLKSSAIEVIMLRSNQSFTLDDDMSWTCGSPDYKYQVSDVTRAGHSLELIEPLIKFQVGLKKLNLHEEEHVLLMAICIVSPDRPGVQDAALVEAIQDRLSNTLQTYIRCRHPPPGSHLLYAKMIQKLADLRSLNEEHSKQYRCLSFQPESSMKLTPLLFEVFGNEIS

relative binding affinity (RBA) [1] | Compound | Potency (HL-60)
400 | C=C1/C(=C\C=C2/CCC[C@]3(C)[C@@H]([C@@H](C)CCCC(C)(C)O)CC[C@@H]23)C[C@@H](O)C[C@@H]1O | 3571
119 | C=C1/C(=C\C=C2/CCC[C@]3(C)[C@@H]([C@@H](C)CCCC(C)(C)O)CC[C@@H]23)C[C@@H](O)[C@H](CCC)[C@@H]1O | 1750
183 | C=C1/C(=C\C=C2/CCC[C@]3(C)[C@@H]([C@@H](C)CCCC(C)(C)O)CC[C@@H]23)C[C@@H](O)[C@H](CCCCO)[C@@H]1O | 3910
100 | C=C1/C(=C\C=C2/CCC[C@]3(C)[C@@H]([C@H](C)CCCC(C)(C)O)CC[C@@H]23)C[C@@H](O)C[C@@H]1O [CALCITRIOL] | 100
320 | C=C1/C(=C\C=C2/CCC[C@]3(C)[C@@H]([C@@H](C)CCCC(C)(C)O)CC[C@@H]23)C[C@@H](O)[C@H](CCO)[C@@H]1O | 4030
300 | C=C1/C(=C\C=C2/CCC[C@]3(C)[C@@H]([C@H](C)CCCC(C)(C)O)CC[C@@H]23)C[C@@H](O)[C@H](CCCO)[C@@H]1O | 240
8 | C=C1/C(=C\C=C2/CCC[C@]3(C)[C@@H]([C@H](C)CCCC(C)(C)O)CC[C@@H]23)C[C@@H](O)[C@H](CCCC)[C@@H]1O | 74
190 | C=C1/C(=C\C=C2/CCC[C@]3(C)[C@@H]([C@@H](C)CCCC(C)(C)O)CC[C@@H]23)C[C@@H](O)[C@H](CO)[C@@H]1O | 570
400 | C=C1/C(=C\C=C2/CCC[C@]3(C)[C@@H]([C@H](C)CCCC(C)(C)O)CC[C@@H]23)C[C@@H](O)[C@H](C)[C@@H]1O | 258
33 | C=C1/C(=C\C=C2/CCC[C@]3(C)[C@@H]([C@@H](C)CCCC(C)(C)O)CC[C@@H]23)C[C@@H](O)[C@H](CCCC)[C@@H]1O | 2300
40 | C=C1/C(=C\C=C2/CCC[C@]3(C)[C@@H]([C@H](C)CCCC(C)(C)O)CC[C@@H]23)C[C@@H](O)[C@H](CC)[C@@H]1O | 106
370 | C=C1/C(=C\C=C2/CCC[C@]3(C)[C@@H]([C@@H](C)CCCC(C)(C)O)CC[C@@H]23)C[C@@H](O)[C@H](CCCO)[C@@H]1O | 4900
150 | C=C1/C(=C\C=C2/CCC[C@]3(C)[C@@H]([C@@H](C)CCCC(C)(C)O)CC[C@@H]23)C[C@@H](O)[C@H](CC)[C@@H]1O | 4200
20 | C=C1/C(=C\C=C2/CCC[C@]3(C)[C@@H]([C@H](C)CCCC(C)(C)O)CC[C@@H]23)C[C@@H](O)[C@H](CO)[C@@H]1O | 10
20 | C=C1/C(=C\C=C2/CCC[C@]3(C)[C@@H]([C@H](C)CCCC(C)(C)O)CC[C@@H]23)C[C@@H](O)[C@H](CCC)[C@@H]1O | 44
1200 | C=C1/C(=C\C=C2/CCC[C@]3(C)[C@@H]([C@@H](C)CCCC(C)(C)O)CC[C@@H]23)C[C@@H](O)[C@H](C)[C@@H]1O | 9688
120 | C=C1/C(=C\C=C2/CCC[C@]3(C)[C@@H]([C@H](C)CCCC(C)(C)O)CC[C@@H]23)C[C@@H](O)[C@H](CCCCO)[C@@H]1O | 460
70 | C=C1/C(=C\C=C2/CCC[C@]3(C)[C@@H]([C@H](C)CCCC(C)(C)O)CC[C@@H]23)C[C@@H](O)[C@H](CCO)[C@@H]1O | 86

From ChEMBL document CHEMBL1136290, “Concise synthesis and biological activities of 2alpha-alkyl- and 2alpha-(omega-hydroxyalkyl)-20-epi-1alpha,25-dihydroxyvitamin D3” (2003)
